Source: ChEMBL document CHEMBL1155808, “Antitumor activity of bis-indole derivatives” (J Med Chem, 2008)
The source made the active and inactive calls. The rule behind the calls is not given here.

Tests used:
[1] = Cytotoxicity against human Non-small cell lung carcinoma cells; assay type: functional; conditions: for CC50: read-out: pLC50 (the source's name) (converted); for TGI: read-out: pTGI (converted)
Method in brief: (§1)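 NCI 60-cell-line human tumour screen, with subpanels for leukemia, melanoma, lung, colon, kidney, ovary, breast, prostate and CNS. Compounds were dissolved in DMSO and tested at five ten-fold dilutions, highest 10^-4 M (10^-3 M for some). Endpoints were GI50, TGI and LC50, reported as negative log molar. Some compounds were assayed once, others two or three times.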

[2] = Cytotoxicity against human colon cancer cells; assay type: functional; conditions: Cancer cell lines; for CC50: read-out: pLC50 (the source's name) (converted); method in brief: as §1
[3] = Cytotoxicity against human central nervous system cancer cells; assay type: functional; conditions: Cancer cell lines; for CC50: read-out: pLC50 (the source's name) (converted); for TGI: read-out: pTGI (converted); method in brief: as §1
[4] = Cytotoxicity against human melanoma cells; assay type: functional; conditions: Melanoma cell; for CC50: read-out: pLC50 (the source's name) (converted)
[5] = Cytotoxicity against human ovarian cancer cells; assay type: functional; conditions: Cancer cell lines; for CC50: read-out: pLC50 (the source's name) (converted); for TGI: read-out: pTGI (converted)
[6] = Cytotoxicity against human renal cancer cells; assay type: functional; conditions: Cancer cell lines; for CC50: read-out: pLC50 (the source's name) (converted); for TGI: read-out: pTGI (converted); method in brief: as §1
[7] = Cytotoxicity against human prostate cancer cells; assay type: functional; conditions: Cancer cell lines; for CC50: read-out: pLC50 (the source's name) (converted); for TGI: read-out: pTGI (converted); method in brief: as §1
[8] = Cytotoxicity against human breast cancer cells; assay type: functional; conditions: Cancer cell lines; for CC50: read-out: pLC50 (the source's name) (converted); for TGI: read-out: pTGI (converted)
Method in brief: (§2)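 MTT cytotoxicity assay in breast cancer cell lines; proliferation expressed as percent growth inhibition relative to vehicle-treated control cells; IC50 reported.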

[9] = Cytotoxicity against human leukemia cells; assay type: functional; conditions: Leukemia cell; for CC50: read-out: pLC50 (the source's name) (converted); for TGI: read-out: pTGI (converted); method in brief: as §1
[10] = Inhibition of plasma membrane electron transport pathway in mitochondrial gene-knockout human HL60p'0 cells by WST1 reduction assay
Method in brief: (§3)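 Cells at 10^5 per well in 0.1 ml pretreated 30 min with compound in DMSO (<0.1% final), then WST-1/mPMS added (final 500 µM and 20 µM); WST-1 reduction followed in real time at 450 nm; averages ± S.E.M. of four independent experiments.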

[11] = Inhibition of plasma membrane electron transport pathway in human HL60 cells by WST1 reduction assay; assay type: cell-based; conditions: HL-60; method in brief: as §3
[12] = Inhibition of plasma membrane electron transport pathway in human B1647 cells by WST1 reduction assay; assay type: cell-based; method in brief: as §3
[13] = Inhibition of plasma membrane electron transport pathway in human HEL cells by WST1 reduction assay; assay type: cell-based; method in brief: as §3
[14] = Inhibition of plasma membrane electron transport pathway in human Mo7e cells by WST1 reduction assay; assay type: cell-based; method in brief: as §3
[15] = tested on: B1647; experiment: Antiproliferative activity against human B1647 cells after 48 hrs by MTT assay; assay type: functional, cell-based
[16] = tested on: HEL; experiment: Antiproliferative activity against human HEL cells after 48 hrs by MTT assay; assay type: functional, cell-based
[17] = tested on: Mo7e; experiment: Antiproliferative activity against human Mo7e cells after 48 hrs by MTT assay; assay type: functional, cell-based
[18] = tested on: Mus musculus; experiment: Toxicity in ip dosed mouse assessed as maximum tolerated dose after 14 days; assay type: organism-based; conditions: in vivo, 336 h
Method in brief: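 Mice received a single i.p. injection of 400 mg/kg. If the animal survived 14 days, MTD was 400 mg/kg. If it died, the dose was lowered to 200 mg/kg and then halved repeatedly until a tolerated dose was found, which was taken as the MTD.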

[19] = tested on: Mus musculus; experiment: Toxicity in human HL60(TB) cells xenografted mouse assessed as mean net weight loss at 200 mg/kg, ip dosed as Q4Dx3, day 7 schedule measured on day 14; assay type: organism-based; design: dose 200 mg/kg, route intraperitoneal; conditions: in vivo
[20] = tested on: Mus musculus; experiment: Toxicity in human HL60(TB) cells xenografted mouse assessed as mean net weight loss at 134 mg/kg, ip dosed as Q4Dx3, day 7 schedule measured on day 14; assay type: organism-based; design: dose 134 mg/kg, route intraperitoneal; conditions: in vivo
[21] = tested on: Mus musculus; experiment: Toxicity in human HL60(TB) cells xenografted mouse assessed as mean net weight loss at 90 mg/kg, ip dosed as Q4Dx3, day 7 schedule measured on day 22; assay type: organism-based; design: dose 90 mg/kg, route intraperitoneal; conditions: in vivo
[22] = tested on: Mus musculus; experiment: Toxicity in human HL60(TB) cells xenografted mouse assessed as drug induced death at 200 mg/kg, ip dosed as Q4Dx3, day 7 schedule measured on day 14; assay type: organism-based; design: dose 200 mg/kg, route intraperitoneal; conditions: in vivo
[23] = tested on: Mus musculus; experiment: Toxicity in human HL60(TB) cells xenografted mouse assessed as drug induced death at 134 mg/kg, ip dosed as Q4Dx3, day 7 schedule measured on day 14; assay type: organism-based; design: dose 134 mg/kg, route intraperitoneal; conditions: in vivo
[24] = tested on: Mus musculus; experiment: Toxicity in human HL60(TB) cells xenografted mouse assessed as drug induced death at 90 mg/kg, ip dosed as Q4Dx3, day 7 schedule measured on day 22; assay type: organism-based; design: dose 90 mg/kg, route intraperitoneal; conditions: in vivo
[25] = Antitumor activity against human HL60(TB) cells xenografted in mouse assessed as effect on tumor growth at 200 mg/kg, ip dosed as Q4Dx3, day 7 schedule measured on day 19 relative to control; assay type: functional, HL-60(TB); conditions: route intraperitoneal
[26] = Antitumor activity against human HL60(TB) cells xenografted in mouse assessed as effect on tumor growth at 134 mg/kg, ip dosed as Q4Dx3, day 7 schedule measured on day 19 relative to control; assay type: functional, HL-60(TB); conditions: route intraperitoneal
[27] = Antitumor activity against human HL60(TB) cells xenografted in mouse assessed as tumor growth delay at 90 mg/kg, ip dosed as Q4Dx3, day 7 schedule day 7 schedule measured on day 19 relative to control; assay type: functional, HL-60(TB); conditions: route intraperitoneal
[28] = Antitumor activity against human HL60(TB) cells xenografted in mouse assessed as tumor growth delay at 200 mg/kg, ip dosed as Q4Dx3, day 7 schedule relative to control; assay type: functional, HL-60(TB); conditions: route intraperitoneal
[29] = Antitumor activity against human HL60(TB) cells xenografted in mouse assessed as tumor growth delay at 134 mg/kg, ip dosed as Q4Dx3, day 7 schedule relative to control; assay type: functional, HL-60(TB); conditions: route intraperitoneal
[30] = Antitumor activity against human HL60(TB) cells xenografted in mouse assessed as tumor growth delay at 90 mg/kg, ip dosed as Q4Dx3, day 7 schedule relative to control; assay type: functional, HL-60(TB); conditions: route intraperitoneal
[31] = Antitumor activity against human HL60(TB) cells xenografted in mouse assessed as net log cell kill at 200 mg/kg, ip dosed as Q4Dx3, day 7 schedule relative to control; assay type: functional, HL-60(TB); conditions: route intraperitoneal
[32] = Antitumor activity against human HL60(TB) cells xenografted in mouse assessed as net log cell kill at 134 mg/kg, ip dosed as Q4Dx3, day 7 schedule relative to control; assay type: functional, HL-60(TB); conditions: route intraperitoneal
[33] = Antitumor activity against human HL60(TB) cells xenografted in mouse assessed as net log cell kill at 90 mg/kg, ip dosed as Q4Dx3, day 7 schedule relative to control; assay type: functional, HL-60(TB); conditions: route intraperitoneal
[34] = tested on: MCF7; experiment: Cytotoxicity against human MCF7 cells; assay type: functional, cell-based
[35] = tested on: MDA-MB-231; experiment: Cytotoxicity against human MDA-MB-231 cells; assay type: functional, cell-based
[36] = tested on: Hs-578T; experiment: Cytotoxicity against human Hs578T cells; assay type: functional, cell-based; method in brief: as §2
[37] = tested on: MCF7; experiment: Inhibition of proteasome in human MCF7 cells assessed as increase in stability of BCA2 protein at 1 umol/L in presence of cyclohexamide after 16 hrs by Western blot
Method in brief: (§4)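 MCF7 cells, 1×10^6 seeded per well, grown overnight; cycloheximide 100 μmol/L added alone or with MG-132 (10 μmol/L) or compound, total 8 and 16 h; lysates Western blotted with anti-BCA2, anti-C-erbB2 and β-actin antibodies; BCA2 and C-erbB2 levels expressed relative to β-actin by densitometry.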

[38] = tested on: MCF7; experiment: Effect on beta-actin stability in human MCF7 cells at 10 umol/L in presence of cyclohexamide by Western blot; assay type: functional, cell-based; method in brief: as §4
[39] = tested on: MCF7; experiment: Effect on C-erbB2 protein stability in human MCF7 cells at 10 umol/L in presence of cyclohexamide by Western blot; assay type: functional, cell-based; method in brief: as §4
[40] = tested on: HL-60; experiment: Cytotoxicity against human HL60 cells after 48 hrs by MTT assay; assay type: functional, cell-based; conditions: HL-60, 48 h
[41] = Cytotoxicity against human mitochondrial gene-knockout human HL60p'0 cells after 48 hrs by MTT assay; assay type: functional, cell-based

SMILES: COc1ccc2c(c1)/C(=C\c1cccc(/C=C3/C(=O)Nc4ccc(OC)cc43)n1)C(=O)N2
- GI50 [1]: 1.7 µM
- CC50 [1]: 43.7 µM
- TGI [1]: 10.7 µM
- GI50 [2]: 0.794 µM
- CC50 [2]: 30.9 µM
- TGI ([2]; read-out: pTGI (converted)): 4.68 µM
- GI50 [3]: 1.62 µM
- CC50 [3]: 63.1 µM
- TGI [3]: 12.9 µM
- GI50 [4]: 0.891 µM
- CC50 [4]: 13.5 µM
- GI50 [5]: 1.12 µM
- CC50 [5]: 46.8 µM
- TGI [5]: 9.33 µM
- GI50 [6]: 1.45 µM
- CC50 [6]: 24 µM
- TGI [6]: 4.27 µM
- GI50 [7]: 1.66 µM
- CC50 [7]: 69.2 µM
- TGI [7]: 9.33 µM
- GI50 [8]: 1.48 µM
- CC50 [8]: 81.3 µM
- TGI [8]: 14.8 µM
- GI50 [9]: 0.617 µM
- CC50 [9]: 57.5 µM
- TGI [9]: 3.8 µM
- IC50 [10]: > 117 µM
- IC50 [11]: > 117 µM
- IC50 [12]: 30 µM
- IC50 [13]: 30 µM
- IC50 [14]: 30 µM
- Activity [15]: Active
- Activity [16]: Active
- Activity [17]: Active
- MTD [18]: 400 mg/kg
- Activity [19]: 10%
- Activity [20]: 6.4%
- Activity [21]: 9.1%
- Activity [22]: Non-toxic
- Activity [23]: Non-toxic
- Activity [24]: Non-toxic
- T/C [25]: 90%
- T/C [26]: 6.4%
- T/C [27]: 138%
- Activity [28]: 48%
- Activity [29]: -17%
- Activity [30]: 25%
- LCK [31]: -0.8
- LCK [32]: -1.8
- LCK [33]: -1.1

SMILES: O=C1Nc2cccc(Cl)c2/C1=C\c1cccc(/C=C2/C(=O)Nc3cccc(Cl)c32)n1
- GI50 [1]: 0.676 µM
- CC50 [1]: 34.7 µM
- TGI [1]: 2.69 µM
- GI50 [2]: 0.417 µM
- CC50 [2]: 19.1 µM
- GI50 [3]: 0.603 µM
- CC50 [3]: 23.4 µM
- TGI [3]: 2.82 µM
- GI50 [4]: 0.589 µM
- CC50 [4]: 15.8 µM
- GI50 [5]: 0.501 µM
- CC50 [5]: 30.9 µM
- TGI [5]: 2.82 µM
- GI50 [6]: 0.427 µM
- CC50 [6]: 7.59 µM
- TGI [6]: 1.51 µM
- GI50 [7]: 0.437 µM
- CC50 [7]: 15.8 µM
- TGI [7]: 2.09 µM
- GI50 [8]: 0.389 µM
- CC50 [8]: 39.8 µM
- TGI [8]: 3.31 µM
- GI50 [9]: 0.0912 µM
- CC50 [9]: 44.7 µM
- TGI [9]: 1.91 µM
- IC50 [34]: 0.23 µM
- IC50 [35]: 0.3 µM
- IC50 [36]: 0.4 µM
- fold change (FC) [37]: 2
- Activity [38]: inactive
- Activity [39]: inactive
- IC50 [10]: > 117 µM
- IC50 [11]: > 117 µM
- IC50 [40]: 3 µM
- IC50 [41]: 3 µM
- IC50 [12]: 30 µM
- IC50 [13]: 24 µM
- IC50 [14]: 15 µM
- Activity [15]: Active
- Activity [16]: Active
- Activity [17]: Active
- MTD [18]: 400 mg/kg
